Measurements reported in PMC6139073 (Cancer research, 2018).

Legend:
[1] = Plasma pharmacokinetics in patients; assay type: in vivo, human
[2] = tested on: FZD1/2; experiment: FZD1/2 immunohistochemistry; assay type: in vivo, human; settings: run-in and concurrent arms combined; H-score over 50 positive
Summary of the method: (§1)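 Tumour biopsies from the expansion cohort (20 patients with metastatic irinotecan- and oxaliplatin-refractory CRC on MEK inhibitor plus Wnt-modulator combination); two core biopsies per patient, taken pre- and post-treatment. IHC with hematoxylin counterstain; brown membrane/cytoplasmic staining was scored positive. H-score (0–300) was derived from the proportion and intensity of stained tumour cells in the predominant compartment. Values over 50 were positive, and results were summarised descriptively.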

[3] = single agent; cited from earlier work
[4] = in vivo; cited from earlier work
[5] = in vivo; cited from earlier work; remark: listed apart in the source
[6] = tested on: p-ERK; experiment: p-ERK immunohistochemistry; assay type: in vivo, human; settings: run-in and concurrent arms combined; H-score over 50 positive
Summary of the method: as §1

[7] = tested on: advanced BRAF V600E or V600K mutated melanoma; settings: single agent, cited from earlier work

SMILES: Cn1cnc2c(F)c(Nc3ccc(Br)cc3Cl)c(C(=O)NOCCO)cc21 [selumetinib]
- difference in pharmacokinetics of selumetinib given alone versus with CsA ([1]; day -7 vs C1D1): no substantial difference
- Cmax ([1]; human, plasma, oral): 1250 ng/mL
- Cmax ([1]; human, plasma, oral, 75 mg): 1550 ng/mL
- half-life ([1]; human, plasma, oral, 75 mg): 6.4 h
- patients positive for FZD1/2 post-treatment [2]: 11 out of 15
- Recommended Phase II Dose (RP2D) [3]: 100 mg BID
- mean half-life (t½) [4]: 5 to 8 h
- Visual changes, patients [5]: 12%
- dose limiting toxicity [5]: grade 3 acneiform rash and pleural effusion
- patients positive for p-ERK post-treatment [6]: 14 out of 15

SMILES: CC(=O)Nc1cccc(-n2c(=O)n(C3CC3)c(=O)c3c(Nc4ccc(I)cc4F)n(C)c(=O)c(C)c32)c1 [trametinib]
- median progression-free survival ([7]; vs 1.5 in comparator, p < 0.001): 4.8 mos
- 6-month survival rate ([7]; vs 67% in comparator): 81%
